Source: ChEMBL document CHEMBL3632498, “Identification of small molecule inhibitors of the STAT3 signaling pathway: Insights into their structural features and mode of action” (Bioorg Med Chem Lett, 2015)
Blank lines part the entries; values can stand above or below the compound they belong to. Activity calls are given as the source filed them. The calls are words filed in the database; no cut-off is given here.

Experiments:
[1] = target: Signal transducer and activator of transcription 3 (Homo sapiens) (UniProt P40763); assay: Inhibition of STAT3 transcriptional activity in human oncostatin M-stimulated HeLa cells at 10 uM after 24 hrs by luciferase reporter gene assay; assay type: cell-based
Chain of Signal transducer and activator of transcription 3 (Homo sapiens) (P40763 whole entry): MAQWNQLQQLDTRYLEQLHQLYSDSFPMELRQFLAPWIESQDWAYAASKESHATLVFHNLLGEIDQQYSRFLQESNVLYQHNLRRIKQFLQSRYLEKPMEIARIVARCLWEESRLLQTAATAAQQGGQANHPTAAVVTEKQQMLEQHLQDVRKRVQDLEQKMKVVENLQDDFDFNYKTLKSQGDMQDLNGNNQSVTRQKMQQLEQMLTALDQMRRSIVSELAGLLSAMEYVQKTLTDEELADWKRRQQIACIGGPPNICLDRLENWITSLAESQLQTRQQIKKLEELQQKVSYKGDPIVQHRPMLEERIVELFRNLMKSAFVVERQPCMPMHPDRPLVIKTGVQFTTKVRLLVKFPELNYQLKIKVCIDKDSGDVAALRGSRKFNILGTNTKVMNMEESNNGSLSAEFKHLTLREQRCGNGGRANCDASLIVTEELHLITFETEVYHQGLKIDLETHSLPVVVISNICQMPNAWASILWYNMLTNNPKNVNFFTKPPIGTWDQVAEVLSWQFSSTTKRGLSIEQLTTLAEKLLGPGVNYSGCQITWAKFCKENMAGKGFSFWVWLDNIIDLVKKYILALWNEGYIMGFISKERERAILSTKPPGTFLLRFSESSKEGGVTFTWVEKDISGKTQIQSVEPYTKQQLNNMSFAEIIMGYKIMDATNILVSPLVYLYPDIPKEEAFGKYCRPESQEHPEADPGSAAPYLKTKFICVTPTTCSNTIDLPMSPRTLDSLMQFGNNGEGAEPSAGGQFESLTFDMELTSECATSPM
In short: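 HeLa cells carrying a STAT3-luciferase reporter pretreated with DMSO or compound (10 µM) for 24 h, stimulated with oncostatin M 10 ng/mL for 5 h, then luciferase reporter activity measured.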

[2] = target: Signal transducer and activator of transcription 3 (Homo sapiens) (UniProt P40763); assay: Inhibition of STAT3 phosphorylation in human MCF10A cells transformed with H-ras at 10 uM after 24 hrs by Western blot analysis; assay type: cell-based; settings: MCF-10A
In short: (§1)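 Immunoblot of STAT3 phosphorylation in MCF10A-ras cells after 24 h treatment at 5 and 10 µM (analogs at 10 µM). In a thiol-reducing arm, cells got 0.5 mM DTT for 1 h before 10 µM compound for 24 h.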

[3] = target: Signal transducer and activator of transcription 3 (Homo sapiens) (UniProt P40763); assay: Binding to STAT3 in human MCF10A cells transformed with H-ras at 5 to 30 uM after 24 hrs using HRP-streptavidin by Western blot analysis; settings: MCF-10A
[4] = target: T1, Signal transducer and activator of transcription 1-alpha/beta (Homo sapiens) (UniProt P42224); assay: Inhibition of STAT1 phosphorylation in human MCF10A cells transformed with H-ras at 1 to 10 uM after 24 hrs by Western blot analysis; assay type: cell-based; settings: MCF-10A
T1 sequence (whole entry): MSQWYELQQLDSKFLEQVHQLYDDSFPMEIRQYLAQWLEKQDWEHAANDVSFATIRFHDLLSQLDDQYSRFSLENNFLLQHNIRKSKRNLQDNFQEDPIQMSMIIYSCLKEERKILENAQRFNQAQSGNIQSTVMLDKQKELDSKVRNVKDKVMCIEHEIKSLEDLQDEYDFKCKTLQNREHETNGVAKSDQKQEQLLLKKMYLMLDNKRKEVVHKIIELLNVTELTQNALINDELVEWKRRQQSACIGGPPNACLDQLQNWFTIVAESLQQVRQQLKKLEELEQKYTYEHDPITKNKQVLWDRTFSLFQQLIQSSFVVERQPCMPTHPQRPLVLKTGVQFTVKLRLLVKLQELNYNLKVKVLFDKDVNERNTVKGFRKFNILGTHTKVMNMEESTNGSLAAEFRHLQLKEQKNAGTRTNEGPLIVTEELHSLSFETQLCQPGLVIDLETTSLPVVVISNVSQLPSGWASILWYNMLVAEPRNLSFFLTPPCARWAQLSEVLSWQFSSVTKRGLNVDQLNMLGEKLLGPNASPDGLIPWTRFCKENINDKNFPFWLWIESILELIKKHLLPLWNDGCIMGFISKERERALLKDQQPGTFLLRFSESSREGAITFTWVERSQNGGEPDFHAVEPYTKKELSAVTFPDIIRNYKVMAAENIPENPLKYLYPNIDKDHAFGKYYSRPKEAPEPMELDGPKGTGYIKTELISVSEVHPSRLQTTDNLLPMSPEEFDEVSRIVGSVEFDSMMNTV
In short: (§2)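 MCF10A-ras cells treated at the indicated concentrations for 24 h; lysates immunoblotted for p-STAT3, total STAT3 and p-STAT1.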

[5] = target: Signal transducer and activator of transcription 3 (Homo sapiens) (UniProt P40763); assay: Inhibition of STAT3 phosphorylation in human MCF10A cells transformed with H-ras at 5 to 10 uM after 24 hrs by Western blot analysis; assay type: cell-based; settings: MCF-10A; in short: as §1
[6] = Cytotoxicity against wild type human MCF10A cells at 2 uM after 24 hrs; assay type: cell-based; settings: mcf-10a
In short: (§3)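 MCF10A and MCF10A-ras cells exposed to each inhibitor for 24 h, then cytotoxicity measured.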

MCF7 = assay: Cytotoxicity against human MCF7 cells at 1 to 5 uM after 24 hrs; assay type: functional, cell-based
In short: (§4)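 MCF7 and MDA-MB-231 breast cancer cells treated at the indicated concentrations for 24 h; viability then assessed.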

MCF-10A = assay: Cytotoxicity against human MCF10A cells transformed with H-ras at 2 uM after 24 hrs; assay type: functional, cell-based; in short: as §3
[7] = target: Signal transducer and activator of transcription 3 (Homo sapiens) (UniProt P40763); assay: Inhibition of STAT3 phosphorylation in human MCF10A cells transformed with H-ras at 1 to 10 uM after 24 hrs by Western blot analysis; assay type: cell-based; settings: MCF-10A; in short: as §2
MDA-MB-231 = assay: Cytotoxicity against human MDA-MB-231 cells at 1 to 5 uM after 24 hrs; assay type: functional, cell-based; in short: as §4

inhibition [1]: inactive
inhibition [2]: inactive
SMILES: COc1ccc(C(C)C(=O)c2ccc3c(c2OC)C=CC(C)(C)O3)cc1OC (centres undefined)

binding [3]: Active
SMILES: C=C(C(=O)c1ccc2c(c1OC)C=CC(C)(C)O2)c1ccc(OC/C=C/CNC(=O)CCCC[C@@H]2SC[C@@H]3NC(=O)N[C@@H]32)c(OC)c1

The next lines start with the compound.

SMILES: C=C(c1ccc(OC)c(OC)c1)C(O)c1ccc2c(c1OC)C=CC(C)(C)O2 (centres undefined)
inhibition [1]: inactive

SMILES: COc1ccc(CC(=O)c2ccc3c(c2OC)C=CC(C)(C)O3)cc1OC
inhibition [1]: inactive
inhibition [2]: inactive

SMILES: C=C(C(=O)c1ccc2c(c1OC)C=CC(C)(C)O2)c1ccc(OC)c(OC)c1
inhibition [4]: inactive
inhibition [5]: Active
Activity [6]: Non-toxic
Activity (MCF7): Active
inhibition [1]: Active
Activity (MCF-10A): Active
inhibition [7]: Active
Activity (MDA-MB-231): Active
